Assay outcomes from PubChem.
Compounds with a hit are over-represented: about 1.9% of the library has one in this group of screens.
b-catenin transl: beta-catenin nuclear translocation modulation; nuclear translocation activity, % at 5 µM; 190,000 compounds, 0.3% hits; HeLa beta-catenin nuclear translocation, immunofluorescence imaging;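 active means nuclear translocation activity above 50% at 5 µM, with a well cell count of 50 or more; inconclusive means wells under 50 cells across six images, flagged as toxic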;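 further: per-cell ratio of nuclear to cytoplasmic median beta-catenin stain intensity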
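Test system: human HeLa cells, endogenous beta-catenin. Times: 24 h compound exposure, 37°C. Measured by: beta-catenin immunofluorescence imaging with DAPI.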
MT stabilize HCS: microtubule stabilization, imaging screen; HeLa tubulin immunostaining HCS, 24 h; share of cells brighter than vehicle mean+2SD; % tubulin-high responders, % at 10 µM; 200,000 compounds, 0.83% hits; AID 2205;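 active means plate Z-score above 3 for both tubulin-high and condensed-nucleus cell shares, with cell loss under 80%, at 10 µM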;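 further: anti alpha tubulin signal scored within the nucleus-defined area of each cell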
ROMK primary: modulates human ROMK potassium channel activity. 130,000 compounds, 2% hits. AID 1918. P48048. B-score at 10 µM. Tet-inducible ROMK, thallium flux fluorescence; actives lie on both sides;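 active means signal ratio slope over the read window, or its plate-corrected B-score, at least 3 SD from the plate mean, either direction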;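 further: B-score of the F/F0 ratio slope over 7 to 12 s after thallium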
Target sequence (P48048 whole entry, looked up): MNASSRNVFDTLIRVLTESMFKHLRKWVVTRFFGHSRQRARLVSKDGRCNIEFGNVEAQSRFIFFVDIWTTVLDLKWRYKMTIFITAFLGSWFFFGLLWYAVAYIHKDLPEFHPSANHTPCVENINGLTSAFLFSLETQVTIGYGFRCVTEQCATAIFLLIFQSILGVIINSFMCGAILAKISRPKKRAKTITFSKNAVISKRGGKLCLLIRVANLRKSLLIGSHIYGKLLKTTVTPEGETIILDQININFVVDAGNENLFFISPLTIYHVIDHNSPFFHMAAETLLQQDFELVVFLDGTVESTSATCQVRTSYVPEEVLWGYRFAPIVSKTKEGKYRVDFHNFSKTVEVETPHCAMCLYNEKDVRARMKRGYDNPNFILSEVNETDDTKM
ROMK hit retest: human ROMK channel modulation, retest confirmation; shares compounds with ROMK primary; ROMK thallium flux, fluorescence ratio; hits give low values; normalized thallium flux (F/F0 slope) at 10 µM; 3,000 compounds, 54% hits; AID 1917;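 active means Flux at 10 µM at least 3 SD below or above vehicle control mean in one or both replicates; inconclusive means no clear call, values can overlap the other calls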
Of the large screens only hits and unclear results are named; the others gave an inactive call (follow-up assays come after a bar, where shown).

COc1cnc(-c2ccccn2)nc1Sc1ccccc1	none | ROMK hit retest inconclusive
Clc1cccc(N/N=C(\Cc2nc3ccccc3[nH]2)c2ccccc2)c1	none (no result: ROMK primary)
Nc1ccccc1NC1=CC(=O)CC(c2ccccc2)C1 (configuration not stated)	none (no result: b-catenin transl)
O=C(CCN1CCN(c2ccccc2)CC1)N/N=C/c1ccccc1OC(F)F	none (no result: b-catenin transl)
CC1=C(C(=O)OCC2CCCO2)C(c2coc3ccc(Cl)cc3c2=O)C2=C(CCCC2=O)N1 (configuration not stated)	ROMK primary -2.7 | ROMK hit retest inactive
CCOC(=O)C1CCN(C(=O)c2ccccc2NS(=O)(=O)c2ccc(F)cc2)CC1	none
COc1ccc(C(C)=O)cc1CN1C(=O)NC2(CCCCC2)C1=O	ROMK primary 1.99 | ROMK hit retest inactive
Clc1ccc(-c2c[n+](Cc3ccc(Cl)cc3Cl)c3n2CCCCC3)cc1	none (no result: MT stabilize HCS, ROMK primary) | ROMK hit retest 0.055
c1ccc(COc2ccc(CNCc3cccnc3)cc2)cc1	none
COc1ccc(CCNC(=O)COc2ccc(C)nc2[N+](=O)[O-])cc1	none
Cc1ccc(NC(=O)NCC2CCN(Cc3cc(C)ccc3Cl)CC2)c(C)c1	ROMK primary -3.76 | ROMK hit retest 0.0544
Cc1nc2c(C(=O)NCc3ccco3)cnn2c(C)c1Cc1ccc(F)cc1Cl	none (no result: ROMK primary) | ROMK hit retest inactive
CC(=O)Oc1ccc2ccccc2c1C(NC(=O)Cc1ccccc1)c1ccc(Cl)cc1 (configuration not stated)	none (no result: ROMK primary)
Cc1cccc(-n2c(C)cc(C=C3C(=O)c4ccccc4C3=O)c2C)c1	none (no result: ROMK primary) | ROMK hit retest 0.036
CC(Sc1cnccn1)C(=O)O (configuration not stated)	none
Cc1ccc(NC(=O)CN(C)C(=O)c2ccc(S(=O)(=O)N(C)c3ccccc3)cc2)cc1	none
CCc1nnc(NC(=O)C2CCN(c3nc(C)cc(C)n3)CC2)s1	ROMK primary 2.2 | ROMK hit retest inactive
CCC1=Nc2cc(C(=O)NCc3ccco3)ccc2Sc2ccc(Cl)cc21	none
Cc1cc(C)nc(/N=C(\N)N(Cc2ccccc2)Cc2ccccc2)n1	none (no result: ROMK primary)
CC(C)n1cc(/C=N\NC(=O)c2cc3c(ccc4ccccc43)o2)c2ccccc21	none (no result: ROMK primary)
CCc1cc2c(=O)c(-c3cscn3)coc2cc1O	ROMK primary 2.52 (no result: b-catenin transl) | ROMK hit retest inactive
CC(C)N1CCC(N2CCN(Cc3ccc(-c4ccc(Cl)cc4)o3)CC2CCO)CC1 (configuration not stated)	ROMK primary -3.7 | ROMK hit retest 0.064
Cc1ccc2nc(=O)c(NNc3ccccc3)cnc2c1	ROMK primary 6.64 | ROMK hit retest 0.111
O=C(CN(CCc1ccccc1)C(=O)c1csnn1)NC1CCCC1	none
COCCCNC(=S)NC(=O)c1ccc(C)cc1	none
COc1cccc(NC(=O)CCc2nc(-c3ccccc3F)no2)c1	none (no result: ROMK primary)
CCOC(=O)c1ccc[n+](C(C)C(=O)c2ccc(-c3ccccc3)cc2)c1 (configuration not stated)	none
N=c1c2c(-c3ccccc3)c(-c3ccccc3)oc2ncn1CCN1CCOCC1	none
COc1ccc(S(=O)(=O)NNC(=O)c2ccc(-n3c(C)ccc3C)cc2)cc1	none (no result: MT stabilize HCS, ROMK primary)
COC(=O)c1[nH]c2ccc(Cl)cc2c1NC(=O)C1CC1	none (no result: ROMK primary) | ROMK hit retest inactive
COC1=C/C(=C/c2c(N)n3nc(-c4ccc(C)cc4)sc3nc2=O)C=CC1=O	none
COc1cc(NC(=O)CCCC(=O)OCC(F)(F)C(F)F)nc(OC)n1	none
CC(C)Oc1cccc(C(=O)Nc2ccccc2N2CCOCC2)c1	none (no result: ROMK primary)
CC1Cc2ccccc2N1C(=O)CSc1nnnn1C (configuration not stated)	none (no result: b-catenin transl)
COc1ccc(C2(O)CCN(CCCCOc3ccccc3)CC2)cc1	ROMK primary -4.6 | ROMK hit retest 0.061
Cc1ccc(-c2cc(C(=O)N3CCCc4ccccc43)c3ccccc3n2)cc1	none
Cc1cc(=S)nc(-c2ccccn2)[nH]1	none (no result: MT stabilize HCS)
CC(=O)Cn1ncc(Br)c(Br)c1=O	none
O=C(NCc1n[nH]c(=S)n1-c1ccc(F)cc1)c1ccc(S(=O)(=O)N2CCCC2)cc1	ROMK primary 1.3 (no result: b-catenin transl) | ROMK hit retest inactive
CCOC(=O)C(C)Oc1cccc2c(=O)n(CC(=O)Nc3ccc4c(c3)OCCO4)ccc12 (configuration not stated)	none (no result: ROMK primary)
COc1ccc(-n2c(Cc3ccccc3)nnc2SCc2ccc([N+](=O)[O-])cc2)cc1	ROMK primary -2.3 | ROMK hit retest 0.06
CCN(CC)c1ccc(C=N/C(C#N)=C(\N)C#N)cc1	none (no result: ROMK primary) | ROMK hit retest inconclusive
COC(=O)c1cc(NC(=O)c2cccc(C(F)(F)F)c2)c(=O)oc1C	none
O=C(c1ccc2c(c1)N(Cc1ccccc1)C(=O)c1ccccc1S2)N1CCCC1	none (no result: ROMK primary) | ROMK hit retest 0.061
COc1ccc2[nH]c(=O)c(CN(Cc3cccs3)Cc3nnnn3C(C)(C)C)cc2c1	none
N#C/C(=C\c1c[nH]c2ccccc12)C(=O)Nc1ncc(Cc2ccc(Cl)cc2Cl)s1	none (no result: ROMK primary)
O=C(Nc1cccc(-c2cn3cccnc3n2)c1)c1ccco1	none (no result: ROMK primary)
CCN1CCN(CCNC(=O)c2ccc(/C=C3/Sc4ccccc4N(Cc4ccccc4C)C3=O)cc2)CC1	ROMK primary -3.6 | ROMK hit retest inactive
c1coc(CNc2ncnc3sc4c(c23)CCCCC4)c1	none (no result: ROMK primary) | ROMK hit retest 0.0619
Fc1ccccc1NC(=S)N(CCN1CCCCC1)Cc1ccco1	none (no result: b-catenin transl)
O=C1c2ccccc2-c2onc3ccc(N4CCCC4)c1c23	ROMK primary -5.59 | ROMK hit retest 0.0604
CN1CCN(Cc2c(O)ccc3cc(-c4ccccn4)c(=O)oc23)CC1	ROMK primary -3.3 | ROMK hit retest 0.059
Cc1cccc(NC(=S)NNC(=O)c2ccc(O)cc2O)c1C	none
CSc1cccc(NC(=S)NCCCN2CCN(c3ccc(F)cc3)CC2)c1	ROMK primary -2.7 | ROMK hit retest 0.053
CC(C)(C)n1nnnc1C(c1ccncc1)N1CCN(C2CCCCC2)CC1 (configuration not stated)	none (no result: ROMK primary)
O=C(CSCCOc1ccccc1)NCc1ccncc1	none (no result: MT stabilize HCS, ROMK primary)
Clc1ccc(-c2c[n+](Cc3cccc(Cl)c3)c3n2CCC3)cc1	none
O=C(c1cc2c(s1)CCCC2)N1CCN(C(=O)C2CCCO2)CC1 (configuration not stated)	none
COc1ccc(C(Nc2ccc(S(=O)(=O)NCC3CCCO3)cc2)C(=O)NC(C)(C)C)cc1OC (configuration not stated)	none
COCCOC(=O)c1[nH]c2c(c1C)C(=O)CC(c1ccc(N(C)C)cc1)C2 (configuration not stated)	none (no result: ROMK primary)
O=c1c2ccccc2nc(-c2ccccc2)n1CCCN1CCOCC1	none
Cc1ccc(C(c2nnnn2C(C)(C)C)N2CCN(C3CCCC3)CC2)cc1 (configuration not stated)	ROMK primary -5 | ROMK hit retest inactive
C(#Cc1ccccc1)C[N+]1(CC#Cc2cccc3ccccc23)CCOCC1	ROMK primary -2.4 | ROMK hit retest 0.068
N#Cc1ccc(/C=N/N=C(N)N)cc1	none
CCCCN(C(C)=O)c1c(N)n(CCC)c(=O)n(CC(=O)Nc2cc(Cl)cc(Cl)c2)c1=O	none
CC(C)(O)C#Cc1ccc(CN2CCN(CCc3ccccc3)C(CCO)C2)s1 (configuration not stated)	none
